Test results published in article PMC9079187 (ACS nano, 2021).
Read-outs that look alike come from different tables or passages of the source. Blank lines part the entries; values can stand above or below the molecule they belong to.

Legend:
[1] = tested on: hippocampus of middle aged humans; conditions: middle aged humans of around 40 years of age; contrast agent; cited from earlier work
[2] = Zeta potential measurement; assay type: physicochemical; conditions: Malvern Zetasizer Nano; with NPs
[3] = Dynamic light scattering; assay type: physicochemical; conditions: DLS, Malvern Zetasizer Nano; DPBS pH 7.4, 0.05 mM, filtered 0.22 μm
[4] = Biodistribution in peripheral organs by ICP-MS; assay type: in vivo, mouse; conditions: ICP-MS of Gd
Procedure, shortened: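 Male and female C57BL/6J mice, three aged 2 months and three aged 12 months, received 100 μL of 0.5 mM control or targeted Gd-oxide NPs. Transcardial perfusion with ice-cold DPBS followed at 1 hr. Heart, lung, liver, kidneys, spleen, colon and intestine were weighed and digested in HNO3 at 100 °C for 120 minutes. Samples were filtered, diluted and measured for Gd by ICP-MS.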

[5] = molecular target: T1, human claudin-9 (Homo sapiens, UniProt O95484); assay: Microscale thermophoresis; assay type: binding; conditions: MST; buffer with 0.1% n-Undecyl-β-D-Maltopyranoside; 23°C; C1C2-NP fixed at 70 nM, claudin-9 0.6-20000 nM
T1 sequence (O95484 1-217): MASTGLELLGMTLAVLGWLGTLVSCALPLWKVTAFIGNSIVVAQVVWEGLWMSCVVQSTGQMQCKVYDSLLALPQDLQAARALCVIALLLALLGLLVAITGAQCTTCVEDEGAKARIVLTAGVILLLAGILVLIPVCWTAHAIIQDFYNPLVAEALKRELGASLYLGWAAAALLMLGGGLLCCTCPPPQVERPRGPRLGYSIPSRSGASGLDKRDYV
Procedure, shortened: (§1)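 Microscale thermophoresis on a Monolith instrument. AF647-labelled test NP was held at 70 nM against titrated human claudin-3 (0.4–14000 nM), claudin-4 (0.8–28000 nM) or claudin-9 (0.6–20000 nM). Buffer was 10 mM Tris-HCl pH 8.0, 100 mM NaCl, 4% glycerol and 0.1% n-undecyl-β-D-maltopyranoside. As a non-specific control, detergent was titrated 10 mM–0.7 μM against 1 μM AF647-labelled control NP.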

[6] = molecular target: T2, claudin-1 on brain endothelial cells (Mus musculus, UniProt O88551); assay type: in vivo; conditions: corpus callosum and hippocampus, confocal, ~2 hrs post-injection
T2 sequence (O88551 1-211): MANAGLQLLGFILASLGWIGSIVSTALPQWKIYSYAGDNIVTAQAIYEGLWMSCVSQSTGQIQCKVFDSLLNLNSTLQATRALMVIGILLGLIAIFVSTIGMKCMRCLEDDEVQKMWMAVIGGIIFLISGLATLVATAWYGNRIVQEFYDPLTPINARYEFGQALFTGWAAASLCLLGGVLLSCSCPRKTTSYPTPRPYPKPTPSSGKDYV
Procedure, shortened: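 Male and female C57BL/6J mice, 2 and 12 months old, received 100 μL of 0.5 mM test NP by tail vein, then a 100 μL PBS flush. About 2 h after injection they were perfused with 4% PFA and brains fixed 24 h. Sections were blocked 1 h at RT, stained overnight at 4 °C with rat anti-CD31 (1:250) and rabbit anti-claudin-1 (1:100), then AF488/AF555 secondaries (1:250, 2 h, RT) and DAPI. Confocal imaging used a 40x objective; colocalization was quantified with JACoP on ≥3 random fields per region per mouse.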

[7] = molecular target: T3, human claudin-1 expressed in bEnd.3 cells (Homo sapiens, UniProt O95832); assay type: cell-based; conditions: plasmid transfection; NP incubation 4 hrs; fluorescence
T3 sequence (O95832 1-211): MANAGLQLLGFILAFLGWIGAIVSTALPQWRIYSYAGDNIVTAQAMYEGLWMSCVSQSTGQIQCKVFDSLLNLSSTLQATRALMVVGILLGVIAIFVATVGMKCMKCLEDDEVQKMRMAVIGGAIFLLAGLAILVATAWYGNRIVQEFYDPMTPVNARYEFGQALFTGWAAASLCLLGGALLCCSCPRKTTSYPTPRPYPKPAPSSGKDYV
Procedure, shortened: (§2)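 bEnd.3 mouse brain endothelial cells were grown in DMEM. For mouse claudin-1, cells were treated with ethanol (50 mM) to induce expression. For human claudin-1, cells were transfected with a pCMV plasmid encoding it. Cells were then incubated with AF-647-labelled targeted NPs for 4 hrs and imaged by fluorescence. Claudin-1 induction was checked by western blot relative to β-actin.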

[8] = molecular target: T4, human claudin-4 (Homo sapiens, UniProt O14493); assay: Microscale thermophoresis; assay type: binding; conditions: MST; buffer with 0.1% n-Undecyl-β-D-Maltopyranoside; 23°C; C1C2-NP fixed at 70 nM, claudin-4 0.8-28000 nM
T4 sequence (O14493 1-209): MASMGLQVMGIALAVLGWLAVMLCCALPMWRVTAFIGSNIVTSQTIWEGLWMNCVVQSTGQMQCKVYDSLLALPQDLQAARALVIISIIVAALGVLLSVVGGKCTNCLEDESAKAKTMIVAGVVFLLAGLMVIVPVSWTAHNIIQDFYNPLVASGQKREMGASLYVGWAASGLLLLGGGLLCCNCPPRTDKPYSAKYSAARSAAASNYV
Procedure, shortened: as §1

[9] = molecular target: T5, mouse claudin-1 in bEnd.3 cells (Mus musculus, UniProt O88551); assay: In vitro fluorescence imaging of NP binding to bEnd.3 cells; assay type: cell-based
T5 sequence (O88551 1-211): T2 sequence (O88551 1-211)
Procedure, shortened: as §2

[10] = molecular target: T6, human claudin-3 (Homo sapiens, UniProt O15551); assay: Microscale thermophoresis; assay type: binding; conditions: MST; claudin-3 0.4-14000 nM; C1C2-NP fixed at 70 nM; buffer with 0.1% n-Undecyl-β-D-Maltopyranoside; 23°C
T6 sequence (O15551 1-220): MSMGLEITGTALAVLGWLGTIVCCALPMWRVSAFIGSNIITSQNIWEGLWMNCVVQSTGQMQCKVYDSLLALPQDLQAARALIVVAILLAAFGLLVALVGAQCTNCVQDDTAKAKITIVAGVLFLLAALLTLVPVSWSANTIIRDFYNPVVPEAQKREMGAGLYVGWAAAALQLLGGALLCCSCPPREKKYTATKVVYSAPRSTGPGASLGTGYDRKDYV
Procedure, shortened: as §1

[11] = molecular target: C1C2-NP (C1C2 peptide conjugated to PEG diacid coated Gd nanoparticles, AF647 labeled); assay: MST

Molecule: CNC[C@H](O)[C@@H](O)[C@H](O)[C@H](O)CO.CNC[C@H](O)[C@@H](O)[C@H](O)[C@H](O)CO.O=C([O-])CN(CCN(CC(=O)[O-])CC(=O)O)CCN(CC(=O)O)C(COCc1ccccc1)C(=O)[O-].[Gd+3] (centres unmarked) [MultiHance]
K^trans, hippocampus [1]: ~ 0.001 min^−1

Molecule: GSQIYMICNQFYTPGGTG [Ocldn207-NP]
Zeta Potential [2]: 3.65±0.19 mV
Hydrodynamic size [3]: 14.23±0.11 nm

Molecule: QEFYDPLTPINARYE [Cldn146-NP]
Zeta Potential [2]: 1.62±0.13 mV
Hydrodynamic size [3]: 13.94±0.08 nm

Molecule: SCVSQSTGQIQCKVFDSLLNLNSTLQAT [Cldn53-NP]
Zeta Potential [2]: 2.24±0.18 mV
Hydrodynamic size [3]: 13.8±0.11 nm

binding to human claudin-9 (in words) [5]: quite weak
colocalization of claudin-1, CD31 and nanoparticles in brain ([6]; 2-month-old mice): not observed
colocalization of claudin-1, CD31 and nanoparticles in brain ([6]; 12-month-old mice): colocalization
NP binding to bEnd.3 cells transfected to express human claudin-1 [7]: High NP binding
binding to human claudin-4 (in words) [8]: quite weak
NP binding to ethanol-exposed bEnd.3 cells ([9]; ethanol (50mM) induced claudin-1, NP incubation 4 hrs): much higher binding
NP binding to control bEnd.3 cells ([9]; normal culture, low claudin-1 expression, AF-647 modified NPs): no binding
binding to human claudin-3 (in words) [10]: does not show any binding
Molecule: SSVSQSTGQIQSKVDSLLNLNSTQATR [C1C2-NP]
accumulation in the kidney ([4]; 1 hr post-injection of 100 μL of 0.5 mM NPs, versus control NPs): increased
accumulation in kidneys, 12-month-old compared to 2-month-old mice ([4]; 1 hr post-injection, three mice per age): higher
Zeta Potential [2]: 7.81±0.38 mV
Hydrodynamic size [3]: 14.5±0.13 nm

Kd [11]: 21 µM
Molecule: recombinant human claudin-1 (from UniProt O95832 1-211) (natural protein)
